Data set [1] deals with Hepatitis C virus. Put plainly: Antiviral activity against HCV genotype 1b Con1 expressing NS3 protease infected in human Huh-7 cells assessed as reduction in viral RNA replication after 72 hrs by luciferase reporter gene assay. The data set is classed as functional, cell-based, Hepacivirus hominis. As to conditions: genotype 1b Con1, Huh-7, 72 h. A general note: In a reporter assay the amount or activity of a reporter protein is the signal.

The nature of data set [2]: Selectivity index, ratio of CC50 for human Huh-7 cells to EC50 for HCV genotype 1b Con1 expressing NS3 protease. The method in brief:
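Selectivity index = CC50/EC50. EC50 from a luciferase-read Con1 subgenomic replicon assay in Huh-7 (GS4.1) cells.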

Data set [3] has as its system Liver. Put plainly: Dose normalized AUC (0 to 24 hrs) in mouse liver assessed as 2'-C-MeUTP level at 10 mg/kg, po administered as single dose. The settings on record: in vivo. It is filed as ADME, organism-based. In a few lines: (§1)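 Mice given a single oral 10 mg/kg dose. Triphosphate measured in liver and parent nucleoside in plasma. AUC expressed as dose-normalized AUC (AUC per mg/kg).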

Data set [4] concerns Plasma. Put plainly: Dose normalized AUC (0 to 24 hrs) in mouse plasma assessed as 2'-C-MeU level at 10 mg/kg, po administered as single dose. As to conditions: in vivo. It is filed as ADME, organism-based. In a few lines:
as §1

Here are results for 33 compounds from ChEMBL document CHEMBL4043192, “The discovery of IDX21437: Design, synthesis and antiviral evaluation of 2'-α-chloro-2'-β-C-methyl branched uridine pronucleotides as potent liver-targeted HCV polymerase inhibitors” (Bioorg Med Chem Lett, 2017).

Where only a bound is given, the exact number is not on record here.

As a reminder, the EC50 is the concentration needed to bring the measured effect to its halfway point. As to `CC(C)OC(=O)[C@@H](N[P@@](=O)(OC[C@H]1O[C@@H](n2ccc(=O)[nH]c2=O)[C@](C)(Cl)[C@@H]1O)Oc1ccccc1)C(C)C`, the half-maximal effective concentration (EC50) in data set [1] was above 100 µM. In addition, in data set [2], the “Ratio CC50/EC50” value is above 1.
With `CC(C)(CO)C(=O)SCCO[P@](=O)(NCc1ccccc1)OC[C@H]1O[C@@H](n2ccc(=O)[nH]c2=O)[C@](C)(Cl)[C@@H]1O`, the figures for the AUC/dose in data set [3] and in data set [4] were 96 pmol·h/g and 590 pmol·h/mL, respectively. For the same compound, the EC50 in data set [1] came out at 3.61 µM. The “Ratio CC50/EC50” value in data set [2] is reported as above 28.
As for `C[C@@H](N[P@](=O)(OC[C@H]1O[C@@H](n2ccc(=O)[nH]c2=O)[C@](C)(Cl)[C@@H]1O)Oc1ccccc1)C(=O)OCc1ccccc1`, the values for the AUC/dose in data set [3] and in data set [4] were 6900 pmol·h/g and 1700 pmol·h/mL, respectively. Besides, the EC50 in data set [1] came out at 0.819 µM. The “Ratio CC50/EC50” value in data set [2] was above 122.
Take `CC(C)(CO)C(=O)SCCO[P@@]1(=O)OC[C@H]2O[C@@H](n3ccc(=O)[nH]c3=O)[C@](C)(Cl)[C@@H]2O1`: the AUC/dose in data set [3] was 3600 pmol·h/g; in data set [4], 710 pmol·h/mL. The EC50 in data set [1] came out at 0.417 µM. In data set [2], the “Ratio CC50/EC50” value is recorded as above 240.
For `CCOC(=O)[C@@H](CC(C)C)N[P@@](=O)(OC[C@H]1O[C@@H](n2ccc(=O)[nH]c2=O)[C@](C)(Cl)[C@@H]1O)Oc1ccccc1`, the 50% effective concentration (EC50) in data set [1] was 37.4 µM. Moreover, the “Ratio CC50/EC50” value in data set [2] is reported as above 3.
For `CCOC(=O)NCC(C)(C)C(=O)SCCO[P@@](=O)(NCc1ccccc1)OC[C@H]1O[C@@H](n2ccc(=O)[nH]c2=O)[C@](C)(Cl)[C@@H]1O`, in that order: 1.16 µM and above 86.
The corresponding values for `CC(C)OC(=O)[C@@H](N[P@](=O)(OC[C@H]1O[C@@H](n2ccc(=O)[nH]c2=O)[C@](C)(Cl)[C@@H]1O)Oc1ccccc1)C(C)C` are above 100 µM and above 1.
For `CCOC(=O)NCC(C)(C)C(=O)SCCO[P@](=O)(NCc1ccccc1)OC[C@H]1O[C@@H](n2ccc(=O)[nH]c2=O)[C@](C)(Cl)[C@@H]1O`, in that order: 1.27 µM and above 79.
As for `CCOC(=O)[C@@H](C)N[P@@](=O)(OC[C@H]1O[C@@H](n2ccc(=O)[nH]c2=O)[C@](C)(Cl)[C@@H]1O)Oc1ccccc1`, the EC50 in data set [1] stood at 8.14 µM. Moreover, the “Ratio CC50/EC50” value in data set [2] is above 12.
Take `CCOC(=O)[C@@H](CC(C)C)N[P@](=O)(OC[C@H]1O[C@@H](n2ccc(=O)[nH]c2=O)[C@](C)(Cl)[C@@H]1O)Oc1ccccc1`: in data set [1], the concentration giving a half-maximal response (EC50) is above 100 µM. Besides, the “Ratio CC50/EC50” value in data set [2] is given as above 1.
With `C[C@H](N[P@](=O)(OC[C@H]1O[C@@H](n2ccc(=O)[nH]c2=O)[C@](C)(Cl)[C@@H]1O)Oc1ccccc1)C(=O)OCc1ccccc1`, the AUC/dose is 850 pmol·h/g in data set [3] and 2500 pmol·h/mL in data set [4]. Besides, the 50% effective concentration (EC50) in data set [1] turned out to be 0.071 µM. Besides, the “Ratio CC50/EC50” value in data set [2] was above 1408.
`CC(C)OC(=O)[C@@H](C)N[P@@]1(=O)OC[C@H]2O[C@@H](n3ccc(=O)[nH]c3=O)[C@](C)(Cl)[C@@H]2O1`: the AUC/dose in data set [3] stood at 2400 pmol·h/g; in data set [4] it was 770 pmol·h/mL. In data set [1], the concentration giving a half-maximal response (EC50) stood at 31.8 µM. Besides, in data set [2], the “Ratio CC50/EC50” value is on record as above 3.
As for `CCCCOC(=O)[C@@H](C)N[P@](=O)(OC[C@H]1O[C@@H](n2ccc(=O)[nH]c2=O)[C@](C)(Cl)[C@@H]1O)Oc1ccccc1`, the figures for the AUC/dose in data set [3] and in data set [4] were 7200 pmol·h/g and 1700 pmol·h/mL, respectively. For the same compound, the EC50 in data set [1] worked out at 0.528 µM. Besides, the “Ratio CC50/EC50” value in data set [2] was above 189.
With `CC(C)(CO)C(=O)SCCOP(=O)(NCc1ccccc1)OC[C@H]1O[C@@H](n2cnc3c(=O)[nH]c(N)nc32)[C@](C)(O)[C@@H]1O` (some centres not stated), the AUC/dose turned out to be 275 pmol·h/g in data set [3] and 45 pmol·h/mL in data set [4]. Further, the concentration for a half-maximal effect (EC50) in data set [1] worked out at 0.203 µM. Further, the “Ratio CC50/EC50” value in data set [2] is reported as above 370.
For `CCOC(=O)[C@H](CC(C)C)N[P@@](=O)(OC[C@H]1O[C@@H](n2ccc(=O)[nH]c2=O)[C@](C)(Cl)[C@@H]1O)Oc1ccccc1`, the results for the AUC/dose in data set [3] and in data set [4] were 220 pmol·h/g and 940 pmol·h/mL, respectively. Besides, the EC50 in data set [1] came out at 2.49 µM. The “Ratio CC50/EC50” value in data set [2] is on record as above 40.
For `CC(C)C[C@H](N[P@@](=O)(OC[C@H]1O[C@@H](n2ccc(=O)[nH]c2=O)[C@](C)(Cl)[C@@H]1O)Oc1ccccc1)C(=O)OC(C)C`, the concentration for a half-maximal effect (EC50) in data set [1] came to 12.6 µM. In addition, the “Ratio CC50/EC50” value in data set [2] is reported as above 8.
As to `CCCCOC(=O)[C@@H](C)N[P@@](=O)(OC[C@H]1O[C@@H](n2ccc(=O)[nH]c2=O)[C@](C)(Cl)[C@@H]1O)Oc1ccccc1`, the AUC/dose was 8400 pmol·h/g in data set [3] and 1700 pmol·h/mL in data set [4]. For the same compound, the concentration for a half-maximal effect (EC50) in data set [1] came out at 2.18 µM. The “Ratio CC50/EC50” value in data set [2] is listed as above 46.
The corresponding values for `C[C@H](N[P@@](=O)(OC[C@H]1O[C@@H](n2ccc(=O)[nH]c2=O)[C@](C)(Cl)[C@@H]1O)Oc1ccccc1)C(=O)OCc1ccccc1` are 1200 pmol·h/g, 1900 pmol·h/mL, 0.185 µM and above 541.
For `CCOC(=O)[C@H](C)N[P@](=O)(OC[C@H]1O[C@@H](n2ccc(=O)[nH]c2=O)[C@](C)(Cl)[C@@H]1O)Oc1ccccc1`, in that order: 400 pmol·h/g, 1100 pmol·h/mL, 0.257 µM and above 389.
Turning to `CC(C)C[C@H](N[P@](=O)(OC[C@H]1O[C@@H](n2ccc(=O)[nH]c2=O)[C@](C)(Cl)[C@@H]1O)Oc1ccccc1)C(=O)OC(C)C`, the EC50 in data set [1] turned out to be 1.11 µM. Further, the “Ratio CC50/EC50” value in data set [2] is above 90.
Regarding `CCOC(=O)[C@@H](C)N[P@](=O)(OC[C@H]1O[C@@H](n2ccc(=O)[nH]c2=O)[C@](C)(Cl)[C@@H]1O)Oc1ccccc1`, the 50% effective concentration (EC50) in data set [1] is 2.55 µM. For the same compound, the “Ratio CC50/EC50” value in data set [2] is given as above 39.
For `CC(C)OC(=O)[C@H](C)NP(=O)(N[C@@H](C)C(=O)OC(C)C)OC[C@H]1O[C@@H](n2ccc(=O)[nH]c2=O)[C@](C)(Cl)[C@@H]1O`, in data set [1], the EC50 amounted to 12 µM. Further, in data set [2], the “Ratio CC50/EC50” value was above 8.
As to `CC(C)OC(=O)[C@H](C)N[P@@]1(=O)OC[C@H]2O[C@@H](n3ccc(=O)[nH]c3=O)[C@](C)(Cl)[C@@H]2O1`, the AUC/dose in data set [3] came to 520 pmol·h/g; in data set [4] it was 1100 pmol·h/mL. Besides, in data set [1], the EC50 came out at 4.02 µM. Also, in data set [2], the “Ratio CC50/EC50” value is above 25.
For `C[C@@H](N[P@@](=O)(OC[C@H]1O[C@@H](n2ccc(=O)[nH]c2=O)[C@](C)(Cl)[C@@H]1O)Oc1ccccc1)C(=O)OCc1ccccc1`, in that order: 5600 pmol·h/g, 1400 pmol·h/mL, 4.28 µM and above 23.
In the case of `CCOC(=O)[C@H](C)N[P@@](=O)(OC[C@H]1O[C@@H](n2ccc(=O)[nH]c2=O)[C@](C)(Cl)[C@@H]1O)Oc1ccccc1`, the AUC/dose in data set [3] was found to be 840 pmol·h/g; in data set [4] it was 1100 pmol·h/mL. Besides, the EC50 in data set [1] was found to be 0.845 µM. The “Ratio CC50/EC50” value in data set [2] is listed as above 118.
As to `CC(C)OC(=O)[C@@H](C)NP(=O)(N[C@H](C)C(=O)OC(C)C)OC[C@H]1O[C@@H](n2ccc(=O)[nH]c2=O)[C@](C)(Cl)[C@@H]1O`, the AUC/dose in data set [3] was determined as 490 pmol·h/g; in data set [4], 210 pmol·h/mL. In data set [1], the EC50 is above 100 µM. For the same compound, the “Ratio CC50/EC50” value in data set [2] is recorded as above 1.
Turning to `CC(C)(CO)C(=O)SCCO[P@@](=O)(NCc1ccccc1)OC[C@H]1O[C@@H](n2ccc(=O)[nH]c2=O)[C@](C)(Cl)[C@@H]1O`, the results for the AUC/dose in data set [3] and in data set [4] were 150 pmol·h/g and 930 pmol·h/mL, respectively. In addition, the 50% effective concentration (EC50) in data set [1] stood at 3.99 µM. Also, the “Ratio CC50/EC50” value in data set [2] is recorded as above 25.
With `CCOC(=O)NCC(C)(C)C(=O)SCCOP1(=O)OC[C@H]2O[C@@H](n3ccc(=O)[nH]c3=O)[C@](C)(Cl)[C@@H]2O1` (single isomer, unassigned; 27a), the EC50 in data set [1] came to 0.351 µM. Also, in data set [2], the “Ratio CC50/EC50” value is above 285.
Regarding `CC(C)OC(=O)[C@H](C)N[P@](=O)(OC[C@H]1O[C@@H](n2ccc(=O)[nH]c2=O)[C@](C)(Cl)[C@@H]1O)Oc1ccccc1`, the AUC/dose was found to be 560 pmol·h/g in data set [3] and 1300 pmol·h/mL in data set [4]. For the same compound, the EC50 in data set [1] was 0.158 µM. The “Ratio CC50/EC50” value in data set [2] is recorded as above 633.
On to `CCOC(=O)[C@H](CC(C)C)N[P@](=O)(OC[C@H]1O[C@@H](n2ccc(=O)[nH]c2=O)[C@](C)(Cl)[C@@H]1O)Oc1ccccc1`, for which the AUC/dose in data set [3] was 270 pmol·h/g; in data set [4], 2100 pmol·h/mL. The 50% effective concentration (EC50) in data set [1] was found to be 0.291 µM. Moreover, in data set [2], the “Ratio CC50/EC50” value is reported as above 344.
On to `CC(C)(CO)C(=O)SCCOP1(=O)OC[C@H]2O[C@@H](n3ccc(=O)[nH]c3=O)[C@](C)(Cl)[C@@H]2O1` (single isomer, unassigned), for which the AUC/dose in data set [3] is 5000 pmol·h/g; in data set [4] it was 1300 pmol·h/mL. The 50% effective concentration (EC50) in data set [1] came out at 0.248 µM. Moreover, the “Ratio CC50/EC50” value in data set [2] is on record as above 403.
For `CC(C)OC(=O)[C@@H](C)N[P@](=O)(OC[C@H]1O[C@@H](n2ccc(=O)[nH]c2=O)[C@](C)(Cl)[C@@H]1O)Oc1ccccc1`, in that order: 3750 pmol·h/g, 1050 pmol·h/mL, 9.6 µM and above 10.
In the case of `CCOC(=O)NCC(C)(C)C(=O)SCCOP1(=O)OC[C@H]2O[C@@H](n3ccc(=O)[nH]c3=O)[C@](C)(Cl)[C@@H]2O1` (single isomer, unassigned; 27b), the AUC/dose in data set [3] came out at 3300 pmol·h/g. Also, in data set [1], the EC50 is 0.073 µM. The “Ratio CC50/EC50” value in data set [2] is above 1370.
